The values below come from ChEMBL document CHEMBL1134685, “Antitumor Agents. 211. Fluorinated 2-phenyl-4-quinolone derivatives as antimitotic antitumor agents” (J Med Chem, 2001).

In one test the test system is HCT-116. Description: Inhibition of in vitro tumor cell growth of HCT116, colon cancer cell line. In kind it is functional. The conditions noted are these: Homo sapiens.
The test system of another test is K562. Description: Inhibition of in vitro tumor cell growth of K-562, leukemia cell line. In kind it is functional. The conditions noted are these: Homo sapiens.
A further test concerns OVCAR-3. Description: Inhibition of in vitro tumor cell growth of OVCAR-3,ovarian cancer cell line. Format: functional. The conditions noted are these: Homo sapiens.
The subject of another test is NCI-H226. Description: Inhibition of tumor cell growth of NCI-H226, non-small-cell lung cell line. In kind it is functional. Particulars: Homo sapiens.
The test system of another test is RXF 393. Description: Inhibition of in vitro tumor cell growth of RXF-393, renal cancer cell line. In kind it is functional. Particulars: Homo sapiens.
A further test has as its system SF-295. Description: Inhibition of in vitro tumor cell growth of SF-295, CNS tumor cell line. In kind it is functional. Particulars: Homo sapiens.
Another test concerns SF-268. Description: Inhibition of in vitro tumor cell growth of SF-268, CNS tumor cell line. Format: functional. The conditions noted are these: Homo sapiens.
Test [1] deals with T1, Tubulin alpha chain (Sus scrofa, UniProt P02550). Description: (§1) Inhibition of tubulin polymerization. (ITP). The gist of the method: (§2)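 Tubulin polymerization inhibition, with reaction mixtures containing 10 μM tubulin. Result given as IC50.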
A short description of test [2]: Inhibition of in vitro tumor cell growth of […], melanoma. Particulars: Homo sapiens. Format: functional.
In test [3] the target is Tubulin alpha chain (Sus scrofa) (UniProt P02550). Described as §1. In short, it runs like this:
as §2

Test [4] deals with T1, Tubulin alpha chain. Description: Inhibition of tubulin polymerization (ITP). The gist of the method: as §2

T1 sequence (P02550 whole entry, looked up): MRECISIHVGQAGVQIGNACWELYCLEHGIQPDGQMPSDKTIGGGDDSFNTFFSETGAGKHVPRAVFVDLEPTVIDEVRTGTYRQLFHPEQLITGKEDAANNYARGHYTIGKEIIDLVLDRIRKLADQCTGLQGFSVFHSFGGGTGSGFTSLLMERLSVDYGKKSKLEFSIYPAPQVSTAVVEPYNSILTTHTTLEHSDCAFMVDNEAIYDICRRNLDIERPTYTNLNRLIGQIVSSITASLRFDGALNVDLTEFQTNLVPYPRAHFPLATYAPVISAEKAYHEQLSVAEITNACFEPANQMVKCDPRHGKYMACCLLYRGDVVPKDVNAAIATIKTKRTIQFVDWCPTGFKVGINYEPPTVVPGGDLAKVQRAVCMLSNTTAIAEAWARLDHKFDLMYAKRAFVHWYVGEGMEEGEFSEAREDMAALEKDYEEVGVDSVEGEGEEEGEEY
Chain of Tubulin alpha chain (Sus scrofa) (P02550 whole entry, looked up): as above

In general, GI50 refers to the concentration that inhibits growth by half. The low end stands for more potent growth inhibition, the high end for less potent growth inhibition. What is called IC50 is the point on the concentration scale where inhibition reaches its midpoint. For `O=C(O)COc1cc(-c2ccccc2F)nc2cc3c(cc12)OCO3`, the GI50 in the test with HCT-116, with K562, in the test on OVCAR-3, with NCI-H226, in the test with RXF 393 and with SF-295 was above 100 µM throughout. Besides, the GI50 (in the test on SF-268; in [2]) was above 100 µM throughout. The molecule also showed an IC50 at Tubulin alpha chain [1] above 20 µM.
For the molecule `Cn1c(-c2ccccc2)cc(=O)c2ccccc21`, on Tubulin alpha chain [1], the IC50 was above 40 µM.
As for `Fc1ccccc1-c1cc(S)c2cc3c(cc2n1)OCO3`, the GI50 in the test on HCT-116 was 5.5 µM; with K562, 56.2 µM; with OVCAR-3 it was 21.4 µM; in the test on NCI-H226, 16.6 µM; with RXF 393, 29.5 µM; in the test on SF-295 it was 11.7 µM. The GI50 is 20 µM with SF-268 and 4.07 µM in [2].
Consider `O=c1cc(-c2ccccc2F)[nH]c2ccc(N3CCCC3)cc12`, for which the GI50 was 0.0324 µM with K562, below 0.01 µM in the test on RXF 393, 0.0389 µM in the test with SF-268 and below 0.01 µM in test [2]. The molecule further registered an IC50 in test [3] of 0.46 µM.
Molecule `O=C(O)CCCOc1cc(-c2ccccc2F)nc2cc3c(cc12)OCO3` registered an IC50 against Tubulin alpha chain [1] of 12 µM.
In the case of `O=c1[nH]c(/C=C/c2ccccc2)nc2ccccc12`, the IC50 at Tubulin alpha chain [1] amounted to 5 µM.
`Oc1cc(-c2ccccc2)nc2ccccc12` registered a half-maximal inhibitory concentration (IC50) against Tubulin alpha chain [4] of 7.3 µM. That is a single-digit micromolar value.
On to `CCOC(=O)CCCOc1cc(-c2ccccc2F)nc2cc3c(cc12)OCO3`, for which the GI50 in the test with HCT-116 is above 100 µM; in the test on SF-268, above 100 µM; in test [2] it was 57.5 µM. In addition, the IC50 at Tubulin alpha chain [1] was above 40 µM.
As to `O=c1cc(-c2ccccc2F)[nH]c2cc3c(cc12)OCO3`, half-maximal inhibition at Tubulin alpha chain [4] (IC50) was put at 0.68 µM. In [2], this molecule gave a GI50 of 0.0209 µM.
On to `CCOC(=O)COc1cc(-c2ccccc2F)nc2cc3c(cc12)OCO3`, for which the concentration for 50% growth inhibition (GI50) in the test on HCT-116 was 72.4 µM; in the test on K562, 38 µM; with NCI-H226 it was above 100 µM; with RXF 393 it was above 100 µM; in the test with SF-295, above 100 µM; in the test on SF-268, above 100 µM. In test [2], this molecule showed a GI50 of 72.4 µM. Besides, the IC50 against Tubulin alpha chain [1] is above 40 µM.
